In brackets after ≈: the same amount, converted by molar mass.
Tests used:
[1] = system: herpes simplex virus type 1 (HSV-1); experiment: Plaque assay, antiviral activity against HSV-1; format: cell-based; settings: for IC50: Human alphaherpesvirus 1, Vero
[2] = system: hepatitis A virus HM 175 (HAV HM 175); experiment: Plaque assay, antiviral activity against HAV HM 175; format: cell-based; settings: for mean % of reduction, HAV HM 175: nontoxic dose of compound, average of three independent measurements
Procedure, shortened: (§1)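 Plaque reduction. Nontoxic dilutions of test compound were mixed 1:1 with virus at 1 × 105, 1 × 106 or 1 × 107, for 0.5 h at 37 °C. 10-fold dilutions went onto BGM (CBV4), FRHK4 (HAV HM 175) or Hep-2 (adenovirus 7), with 1 h adsorption at 37 °C. Overlay was 2× DMEM plus 1% agarose. Cells were formalin-fixed and crystal violet-stained, and plaques counted. Triplicate. IC50 is the half-maximal plaque-reduction concentration.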

[3] = system: ED-43/SG-Feo (VYG) replicon of hepatitis C virus genotype 4a (HCVcc); experiment: Antiviral bioassay against ED-43/SG-Feo; format: cell-based; settings: nontoxic dose of compound; average of three independent measurements
Procedure, shortened: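 Huh 7.5 cells carrying the ED-43/SG-Feo (VYG) HCV genotype 4a subgenomic replicon were treated with the nontoxic dose of test compound. Replicon RNA copies were quantified by TaqMan qRT-PCR, and the result was expressed as percent reduction.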

[4] = system: adenovirus type 7 (HAdV7); experiment: Plaque assay, antiviral activity against adenovirus type 7; format: cell-based; settings: nontoxic dose of compound; average of three independent measurements
Procedure, shortened: as §1

[5] = Cytotoxicity test on Vero cell line; format: cell-based; settings: African green monkey, uninfected Vero cells
Procedure, shortened: (§2)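 Test compound was dissolved at 50 mg/mL in DMSO and decontaminated with 100× antimycotic–antibiotic mix. Cells were seeded at 2 × 10^5 cells/mL and grown 24 h at 37 °C, 5% CO2, to monolayers. Bi-fold dilutions in DMEM were applied for 72 h. Read by daily microscopy for morphology and by trypan blue (0.4%) viable counts. CC50 taken as the concentration giving 50% of untreated-cell OD492.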

[6] = Cytotoxicity test on BGM cell line; format: cell-based; settings: African green monkey, uninfected BGM cells
Procedure, shortened: as §2

[7] = Cytotoxicity test on FRHK-4 cell line; format: cell-based; settings: rhesus monkey, uninfected FRHK-4 cells
Procedure, shortened: as §2

Hsp90α = Hsp90α (Homo sapiens, UniProt P07900); experiment: Hsp90α; format: biochemical; settings: for inhibition at 0.1 µg/mL: read-out: percentage inhibition of Hsp90α at 0.1 (μg/mL); for inhibition at 1 µg/mL: read-out: percentage inhibition of Hsp90α at 1 (μg/mL); for inhibition at 10 µg/mL: read-out: percentage inhibition of Hsp90α at 10 (μg/mL); for inhibition at 100 µg/mL: read-out: percentage inhibition of Hsp90α at 100 (μg/mL)
Procedure, shortened: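 AlphaScreen kit assay for Hsp90α C-terminal binding to PPID. Hsp90α was diluted to 1.5 ng/μL in assay buffer and premixed with test compound. The reaction was started with PPID diluted to 10 ng/μL and run 30 min at room temperature. Glutathione acceptor beads were added for 30 min, then streptavidin donor beads for 1 h, and Alpha counts read. Triplicate; percent inhibition calculated against control.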

E. coli (ATCC:3008) [8] = experiment: Agar well diffusion, inhibition zone; format: cell-based, Escherichia coli; settings: 15 mg/mL, 100 μL per well; mm ± SD
Procedure, shortened: (§3)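 Agar well diffusion. Saline inoculum adjusted to McFarland 0.5 ([…]), i.e. OD 0.13 at 625 nm, and swabbed over dried agar. After 15 min drying, 6 mm wells received 100 μL of test compound at 15 mg/mL. Plates incubated at 37 °C; bacterial zones read in mm after 24 h incubation […]. Triplicate, reported as mm ± SD. Gentamicin and ampicillin served as reference drugs.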

K. pneumonia (ATCC:4415) [9] = experiment: Agar well diffusion, inhibition zone; format: cell-based, Klebsiella pneumonia; settings: 15 mg/mL, 100 μL per well; mm ± SD
Procedure, shortened: as §3

[10] = system: P. aeruginosa (ATCC:27853); experiment: Agar well diffusion, inhibition zone; format: cell-based, Pseudomonas aeruginosa; settings: 15 mg/mL, 100 μL per well; mm ± SD
Procedure, shortened: as §3

S. aureus (ATCC:6538) [11] = experiment: Agar well diffusion, inhibition zone; format: cell-based, Staphylococcus aureus; settings: for diameter of the IZ, S. aureus (ATCC:6538): 15 mg/mL, 100 μL per well, mm ± SD; for zone of inhibition at 15000 µg/mL: Staphylococcus aureus, 24 h, read-out: diameter of the IZ, S. aureus (ATCC:6538)
Procedure, shortened: as §3

S. mutans (ATCC:25175) [12] = experiment: Agar well diffusion, inhibition zone; format: cell-based; settings: for diameter of the IZ, S. mutans (ATCC:25175): 15 mg/mL, 100 μL per well, mm ± SD; for zone of inhibition at 15000 µg/mL: Streptococcus mutans, 24 h, read-out: diameter of the IZ, S. mutans (ATCC:25175)
Procedure, shortened: as §3

C. albicans (ATCC:10231) [13] = experiment: Agar well diffusion, inhibition zone; format: cell-based, Candida albicans; settings: 15 mg/mL, 100 μL per well; mm ± SD
Procedure, shortened: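 Fungal plates were poured and agar dried 15 min. 6 mm wells were cut with a sterile borer and filled with 100 μL test compound solution at 15 mg/mL. Inhibition zone diameter (mm) was read after 48 h incubation. Triplicate, reported as mm ± SD.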

E. coli (ATCC:3008) [14] = experiment: MIC, twofold serial dilution in agar; format: cell-based; settings: Escherichia coli, read-out: MIC, E. coli (ATCC:3008)
K. pneumonia (ATCC:4415) [15] = experiment: MIC, twofold serial dilution in agar; format: cell-based; settings: Klebsiella pneumoniae, read-out: MIC, K. pneumonia (ATCC:4415)
[16] = system: P. aeruginosa (ATCC:27853); experiment: MIC, twofold serial dilution in agar; format: cell-based; settings: Pseudomonas aeruginosa, read-out: MIC, P. aeruginosa (ATCC:27853)
S. aureus (ATCC:6538) [17] = experiment: MIC, twofold serial dilution in agar; format: cell-based; settings: Staphylococcus aureus, read-out: MIC, S. aureus (ATCC:6538)
S. mutans (ATCC:25175) [18] = experiment: MIC, twofold serial dilution in agar; format: cell-based; settings: Streptococcus mutans, read-out: MIC, S. mutans (ATCC:25175)
[19] = biological target: T1, dihydrofolate reductase (DHFR) (Homo sapiens, UniProt P00374); experiment: DHFR inhibitor screening assay; format: biochemical; settings: for IC50: IC50 on the DHFR, average of three measurements; for inhibition at 0.01 µg/mL: read-out: percent inhibition of DHFR at 0.01 (μg/mL); for inhibition at 0.1 µg/mL: read-out: percent inhibition of DHFR at 0.1 (μg/mL); for inhibition at 1 µg/mL: read-out: percent inhibition of DHFR at 1 (μg/mL); for inhibition at 10 µg/mL: read-out: percent inhibition of DHFR at 10 (μg/mL)
T1 sequence (P00374 1-187): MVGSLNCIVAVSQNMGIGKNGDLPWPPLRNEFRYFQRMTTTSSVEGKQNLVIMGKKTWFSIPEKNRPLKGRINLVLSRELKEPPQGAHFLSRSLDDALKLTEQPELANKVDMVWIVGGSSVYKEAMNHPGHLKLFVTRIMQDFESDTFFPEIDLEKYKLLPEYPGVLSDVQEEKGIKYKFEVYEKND

coxsackievirus B4 (CBV4) = experiment: Plaque assay, antiviral activity against CBV4; format: cell-based; settings: nontoxic dose of compound; average of three independent measurements
Procedure, shortened: as §1

C. albicans (ATCC:10231) [20] = experiment: MIC, twofold serial dilution in agar; format: cell-based, Candida albicans
Procedure, shortened: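 Test compound and reference drugs (ampicillin, gentamicin, nystatin) were made as 1000 μg/mL DMSO stocks, then diluted twofold to 500, 250, 125, 62.5 and 31.25 μg/mL. Dilutions were mixed into sterile nutrient agar, and a defined microbial inoculum was applied to the agar surface. Plates incubated at 37 °C in a humid chamber.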

Hsp90α, sequence (P07900 535-732 limits assumed): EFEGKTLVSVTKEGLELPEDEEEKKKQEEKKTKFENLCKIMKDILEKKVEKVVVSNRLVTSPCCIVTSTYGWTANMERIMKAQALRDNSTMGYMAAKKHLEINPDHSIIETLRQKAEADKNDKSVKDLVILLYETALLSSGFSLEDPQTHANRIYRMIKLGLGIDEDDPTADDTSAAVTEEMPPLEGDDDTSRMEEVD

Structure (SMILES) | IC50 [1] | mean % of reduction, HCVcc genotype 4 [3] | mean % of reduction, adenovirus type 7 [4] | CC50 at 72 h [5] | CC50 at 72 h [6] | inhibition at 0.1 µg/mL (Hsp90α) | inhibition at 1 µg/mL (Hsp90α) | inhibition at 10 µg/mL (Hsp90α) | inhibition at 100 µg/mL (Hsp90α) | diameter of the IZ, E. coli (ATCC:3008) (E. coli (ATCC:3008) [8]) | diameter of the IZ, K. pneumonia (ATCC:4415) (K. pneumonia (ATCC:4415) [9]) | diameter of the IZ, P. aeruginosa (ATCC:27853) [10] | diameter of the IZ, S. aureus (ATCC:6538) (S. aureus (ATCC:6538) [11]) | diameter of the IZ, S. mutans (ATCC:25175) (S. mutans (ATCC:25175) [12]) | diameter of the IZ, C. albicans (ATCC:10231) (C. albicans (ATCC:10231) [13]) | zone of inhibition at 15000 µg/mL (S. aureus (ATCC:6538) [11]) | zone of inhibition at 15000 µg/mL (S. mutans (ATCC:25175) [12]) | MIC (E. coli (ATCC:3008) [14]) | MIC (K. pneumonia (ATCC:4415) [15]) | MIC [16] | also measured
CCOC(=O)c1cc(C#N)c(=O)n(NS(=O)(=O)c2ccccc2)c1N [15c, Ethyl 2-Amino-5-cyano-6-oxo-1-(phenylsulfonamido)-1,6-dihydropyridine-3-carboxylate] | 90 µg/mL (≈ 248 µM) | 20.0 ± 0.15% | 36.7 ± 0.30% | 250 µg/mL (≈ 690 µM) | 260 µg/mL (≈ 718 µM) | 8.42% | 26.1% | 48.7% | 72.7% | no activity | no activity | no activity | no activity | no activity | no activity | – | – | – | – | – | IC50 ([2]; Hepatovirus A, FRhK-4): 88 µg/mL (≈ 243 µM); CC50 at 72 h [7]: 260 µg/mL (≈ 718 µM)
Nc1ccc(S(=O)(=O)Nc2ncccn2)cc1 [sulfadiazine, reference compound] | – | – | – | – | – | – | – | – | – | 19.8 ± 0.4 mm | – | 24.0 ± 1.4 mm | – | – | no activity | 31.3 ± 2.1 mm | 16.3 ± 1.1 mm | 250 µg/mL (≈ 999 µM) | 250 µg/mL (≈ 999 µM) | 250 µg/mL (≈ 999 µM) | MIC (S. aureus (ATCC:6538) [17]): 500 µg/mL (≈ 2000 µM); MIC (S. mutans (ATCC:25175) [18]): 125 µg/mL (≈ 499 µM); IC50 [19]: 0.803 µM; inhibition at 0.01 µg/mL [19]: 28.7%; inhibition at 0.1 µg/mL [19]: 46.8%; inhibition at 1 µg/mL [19]: 60.2%; inhibition at 10 µg/mL [19]: 76.7%
CCOC(=O)c1cc(C#N)c(=O)n(NS(=O)(=O)c2ccc(C)cc2)c1N [15d, Ethyl 2-Amino-5-cyano-1-(4-methylphenylsulfonamido)-6-oxo-1,6-dihydropyridine-3-carboxylate] | 90 µg/mL (≈ 239 µM) | 20.0 ± 0.20% | 30.0 ± 0.10% | 220 µg/mL (≈ 584 µM) | 240 µg/mL (≈ 638 µM) | 10.5% | 25.9% | 57.4% | 89.9% | 19.6 ± 1.5 mm | – | – | – | – | – | 11.3 ± 1.1 mm | 9 ± 1 mm | 1000 µg/mL (≈ 2660 µM) | – | – | mean % of reduction, HAV HM 175 [2]: 36.7 ± 0.25%; IC50 [19]: 12.4 µM; inhibition at 0.01 µg/mL [19]: 11.1%; inhibition at 0.1 µg/mL [19]: 20.7%; inhibition at 1 µg/mL [19]: 39.9%; inhibition at 10 µg/mL [19]: 56.1%
Cc1ccc(S(=O)(=O)Nn2c(N)c(C#N)cc(C#N)c2=O)cc1 [15b, N-(6-Amino-3,5-dicyano-2-oxopyridin-1(2H)-yl)-4-methylbenzenesulfonamide] | – | 33.3 ± 0.10% | 13.3 ± 0.50% | – | – | – | – | – | – | no activity | no activity | no activity | no activity | no activity | no activity | – | – | – | – | – | mean % of reduction, herpes simplex virus ([1]; nontoxic dose of compound, average of three independent measurements): 30.0 ± 0.30%; mean % of reduction, CBV4 (coxsackievirus B4 (CBV4)): 40.0 ± 0.20%; mean % of reduction, HAV HM 175 [2]: 20.0 ± 0.10%
C[C@@H]1[C@H](O)[C@@H](C)/C=C/C=C/CC/C=C/C=C/C=C/C=C/C(O[C@H]2O[C@H](C)[C@@H](O)[C@H](N)[C@@H]2O)CC2O[C@](O)(CC(O)C(O)CCC(O)CC(O)CC(O)CC(=O)O[C@H]1C)CC(O)C2C(=O)O (stereo partly drawn) [nystatin, reference compound] | – | – | – | – | – | – | – | – | – | – | – | – | – | – | 28.0 ± 0.2 mm | – | – | – | – | – | MIC, C. albicans (ATCC:10231) (C. albicans (ATCC:10231) [20]): 31.25 µg/mL (≈ 33.7 µM)
CNC(C)C1CCC(N)C(OC2C(N)CC(N)C(OC3OCC(C)(O)C(NC)C3O)C2O)O1 (stereo not drawn) [gentamicin] | – | – | – | – | – | – | – | – | – | 25.0 ± 0.1 mm | – | 35.0 ± 0.1 mm | – | – | – | – | – | 31.2 µg/mL (≈ 65.4 µM) | 62.5 µg/mL (≈ 131 µM) | 125 µg/mL (≈ 262 µM) | –

Reference: PMC7557949 (ACS Omega, 2020)
